The source made the active and inactive calls. No cut-off for these calls is given here.
Legend:
[1] = test system: Mus musculus; assay: (§1) Nephrotoxicity in Balb/c mouse infected with Trypanosoma cruzi MHOM/Pe/2011/Arequipa DTU 5 trypamastigotes assessed as increase in urea level in serum at 100 mg/kg, po once daily for 5 consecutive days starting from day 75 post infection measured on day 127 post infection by biochemical analysis relative to control; type: toxicity, organism-based; conditions: in vivo
[2] = test system: Mus musculus; assay: as §1, with “81” for “127”; type: toxicity, organism-based; conditions: in vivo
[3] = test system: Trypanosoma cruzi; assay: Antitrypanosomal activity against Trypanosoma cruzi MHOM/Pe/2011/Arequipa DTU 5 epimastigotes assessed as effect on parasite glycerol pathway by measuring increase in glycerol excretion at IC25 after 72 hrs by 1H NMR method; type: functional, organism-based
In short: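 Arequipa epimastigotes exposed at IC25 for 72 h alongside an untreated control. Excreted catabolites were analysed by 1H NMR, and each peak is reported as % variation versus the control. Three separate determinations.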

[4] = test system: Trypanosoma cruzi; assay: (§2) Antitrypanosomal activity against Trypanosoma cruzi MHOM/Pe/2011/Arequipa DTU 5 trypamastigotes infected in Balb/c mouse assessed as reduction in parasitaemia reactivation in lung tissue at 100 mg/kg, po pretreated once daily for 5 consecutive days starting from day 75 post infection followed by cyclophosphamide-induced immunosuppression on day 100 post infection every 4 days for a maximum of 3 doses measured on day 127 post infection by PCR method; type: functional; design: scale not given: the % may be the effect or the level left
In short: (§3)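 Necropsy on day 127 pi after oral treatment and cyclophosphamide immunosuppression. Tissue DNA was amplified by PCR targeting the ~300 bp T. cruzi SOD gene, 200 nM each primer, 30 cycles with 55.5 °C annealing. Products run on 2 % agarose; positive organs counted out of six mice.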

[5] = test system: Trypanosoma cruzi; assay: as §2, with “muscle” for “lung”; type: functional; design: scale not given: the % may be the effect or the level left
[6] = test system: Trypanosoma cruzi; assay: as §2, with “brain” for “lung”; type: functional; design: scale not given: the % may be the effect or the level left; in short: as §3
[7] = test system: Mus musculus; assay: Cardiotoxicity in Balb/c mouse infected with Trypanosoma cruzi MHOM/Pe/2011/Arequipa DTU 5 trypamastigotes assessed as decrease in ratio of creatine kinase in muscle to brain at […], po once daily for 5 consecutive days starting from day 10 post infection measured on day 16 post infection by biochemical analysis relative to control; type: toxicity, organism-based; design: scale not given: the % may be the effect or the level left; conditions: in vivo
In short: (§4)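 Serum clinical chemistry in Arequipa-infected female BALB/c mice. Oral 20 mg·kg-1 per day for 5 days, started day 10 or day 75 pi. Samples taken at day 16 pi or day 81 pi, and on necropsy day. Markers: CK-MB and LDH (U/L), AST, ALT and alkaline phosphatase (U/L), total bilirubin. Results scored relative to infected untreated controls; uninfected reference n = 15.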

[8] = test system: Trypanosoma cruzi; assay: as §2, with “in Ig-G level” for “in parasitaemia reactivation”, “in serum” for “in lung tissue”, “at 20” for “at 100”, “by ELISA” for “by PCR method”; type: functional, organism-based
In short: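 Female BALB/c mice (8-10 weeks, 20-25 g), six per group, infected i.p. with 5 x 10^5 Arequipa bloodstream trypomastigotes. Compound was given orally once daily for 5 days from day 10 or day 75 pi, at 20 mg·kg-1 per day in 5 % DMSO/0.5 % HPMC. Anti-T. cruzi IgG in serum was measured by ELISA with Fe-SOD antigen, read as OD 490 nm.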

[9] = test system: Trypanosoma cruzi; assay: as §2, with “in adipose” for “in lung”, “at 20” for “at 100”, “day 10” for “day 75”; type: functional; design: scale not given: the % may be the effect or the level left; in short: as §3
[10] = test system: Trypanosoma cruzi; assay: Antitrypanosomal activity against Trypanosoma cruzi MHOM/Pe/2011/Arequipa DTU 5 trypamastigotes infected in Balb/c mouse assessed as reduction in parasitaemia level at 20 mg/kg, po once daily for 5 consecutive days starting from day 10 post infection measured on day 23 post infection by Neubauer chamber method relative to control; type: functional; design: scale not given: the % may be the effect or the level left
In short: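 Six female BALB/c mice per group, infected i.p. with 5 x 10^5 Arequipa bloodstream trypomastigotes in PBS. Oral dosing once daily for 5 days from day 10 pi, 20 mg·kg-1 per day in aqueous 5 % DMSO/0.5 % HPMC, vehicle to controls. Blood trypomastigotes counted in a Neubauer chamber (parasites·mL-1); means ± SD.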

[11] = test system: Trypanosoma cruzi; assay: as §2, with “in brain” for “in lung”, “at 20” for “at 100”, “day 10” for “day 75”; type: functional; design: scale not given: the % may be the effect or the level left; in short: as §3
[12] = test system: Trypanosoma cruzi; assay: as §2, with “in adipose” for “in lung”, “at 20” for “at 100”; type: functional; design: scale not given: the % may be the effect or the level left; conditions: pooled result: one value given for 9 cell lines, strains, targets or settings; in short: as §3
[13] = test system: Mus musculus; assay: as §1, with “Hepatotoxicity” for “Nephrotoxicity”, “total bilirubin” for “urea”, “level” for “level in serum”, “20” for “100”, “10” for “75”, “16” for “127”; type: toxicity, organism-based; conditions: in vivo
[14] = test system: Mus musculus; assay: as §1, with “Hepatotoxicity” for “Nephrotoxicity”, “total bilirubin” for “urea”, “level” for “level in serum”, “20” for “100”, “10” for “75”; type: toxicity, organism-based; conditions: in vivo
[15] = test system: Mus musculus; assay: Cardiotoxicity in Balb/c mouse infected with Trypanosoma cruzi MHOM/Pe/2011/Arequipa DTU 5 trypamastigotes assessed as decrease in ratio of creatine kinase in muscle to brain at 20 mg/kg, po once daily for 5 consecutive days starting from day 75 post infection measured on day 81 post infection by biochemical analysis relative to control; type: toxicity, organism-based; design: scale not given: the % may be the effect or the level left; conditions: in vivo; in short: as §4
[16] = test system: Trypanosoma cruzi; assay: as §2, with “in bone marrow” for “in lung”, “at 20” for “at 100”, “day 10” for “day 75”; type: functional; design: scale not given: the % may be the effect or the level left; in short: as §3
[17] = test system: Trypanosoma cruzi; assay: as §2, with “in esophagus” for “in lung”, “at 20” for “at 100”, “day 10” for “day 75”; type: functional; design: scale not given: the % may be the effect or the level left; in short: as §3
[18] = test system: Mus musculus; assay: as §1, with “Cardiotoxicity” for “Nephrotoxicity”, “decrease” for “increase in urea level”, “serum LDH level” for “serum”, “20” for “100”; type: toxicity, organism-based; design: scale not given: the % may be the effect or the level left; conditions: in vivo; in short: as §4
[19] = test system: Trypanosoma cruzi; assay: as §2, with “in muscle” for “in lung”, “at 20” for “at 100”, “day 10” for “day 75”; type: functional; design: scale not given: the % may be the effect or the level left
[20] = test system: Mus musculus; assay: Toxicity in Balb/c mouse assessed as reduction in body mass at 20 mg/kg, po once daily for 5 consecutive days starting from day 75 post infection relative to control; type: organism-based; design: scale not given: the % may be the effect or the level left; conditions: in vivo
[21] = test system: Trypanosoma cruzi; assay: as §2, with “in stomach” for “in lung”, “at 20” for “at 100”, “day 10” for “day 75”; type: functional; design: scale not given: the % may be the effect or the level left
[22] = test system: Mus musculus; assay: as §1, with “decrease” for “increase”, “uric acid” for “urea”, “20” for “100”, “10” for “75”, “16” for “127”; type: toxicity, organism-based; design: scale not given: the % may be the effect or the level left; conditions: in vivo
[23] = test system: Mus musculus; assay: as §1, with “Hepatotoxicity” for “Nephrotoxicity”, “ratio of serum AST to GOT” for “urea”, “level” for “level in serum”; type: toxicity, organism-based; conditions: in vivo

COc1ccc(C(=O)CCN2CCN(c3ccc(F)cc3)CC2)cc1
Activity [1]: <= 10%
Activity [2]: <= 30%
Activity [3]: Active

COc1ccc(C(=O)CCN2CCN(c3ccc(Cl)cc3)CC2)cc1
Activity [4]: 78%
Activity [5]: 78%
Activity [6]: 78%
Activity [7]: <= 20%

O=C(Cn1ccnc1[N+](=O)[O-])NCc1ccccc1 [BENZNIDAZOLE]
Activity [8]: Active
Activity [9]: 33%
Activity [10]: 70%
Activity [11]: 33%
Activity [12]: 55%
Activity [13]: <= 20%
Activity [14]: <= 10%
Activity [15]: <= 10%
Activity [16]: 33%
Activity [17]: 33%
Activity [18]: <= 20%
Activity [19]: 33%
Activity [20]: > 10%
Activity [21]: 33%
Activity [22]: > 40%

COc1ccc(C(=O)CCN2CCN(c3ccc([N+](=O)[O-])cc3)CC2)cc1
Activity [23]: <= 20%

— ChEMBL document CHEMBL4118256, “Second Generation of Mannich Base-Type Derivatives with in Vivo Activity against Trypanosoma cruzi” (J Med Chem, 2018)
